For two compounds, stoichiometry N and remaining activity results are on record in publication PMC3383389 (Molecular and Biochemical Parasitology, 2012).

Assay [1] has as its target Trypanosoma brucei M32 metallocarboxypeptidase TbMCP-1, N-terminally GST-tagged recombinant enzyme (Trypanosoma brucei (Lister 427)). Kind of assay: SEC.
A further assay concerns the target T1, TbMCP-1 (Trypanosoma brucei, UniProt Q386R0).
T1 sequence (Q386R0 1-503): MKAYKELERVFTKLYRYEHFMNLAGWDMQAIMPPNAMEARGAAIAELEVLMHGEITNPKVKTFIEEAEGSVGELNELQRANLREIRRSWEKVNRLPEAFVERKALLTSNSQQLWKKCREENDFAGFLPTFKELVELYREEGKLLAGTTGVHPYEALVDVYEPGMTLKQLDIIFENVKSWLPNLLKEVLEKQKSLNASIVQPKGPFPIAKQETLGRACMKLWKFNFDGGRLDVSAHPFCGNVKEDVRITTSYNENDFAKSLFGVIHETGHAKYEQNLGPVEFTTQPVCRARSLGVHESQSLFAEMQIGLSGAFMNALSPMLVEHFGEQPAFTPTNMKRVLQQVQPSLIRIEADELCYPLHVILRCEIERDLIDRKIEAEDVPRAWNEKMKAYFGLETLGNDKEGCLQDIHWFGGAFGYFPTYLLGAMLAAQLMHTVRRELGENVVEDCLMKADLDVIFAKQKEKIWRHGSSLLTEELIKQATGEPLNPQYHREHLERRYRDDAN
Kind of assay: inhibition of FA-Ala-Lys hydrolysis after pre-incubation. In kind it is biochemical. Particulars: read-out: % residual activity at 5 μM. In outline:
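GST-fused recombinant TbMCP-1 was expressed in E. coli BL21 Codon Plus (DE3), purified on glutathione-agarose and desalted. The enzyme was pre-incubated with test compound (metal chlorides were tested from 1 µM to 1 mM). Activity was then read continuously at 340 nm with 200 µM furyl-acryloyl-Ala-Lys in 100 mM MOPS, pH 7.3, and reported as % residual activity.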

Consider “Trypanosoma brucei M32 metallocarboxypeptidase TbMCP-1, N-terminally GST-tagged recombinant enzyme”, for which, in assay [1], the stoichiometry N was found to be 2.

As for `N=C(N)NCCSC(CC(=O)O)C(=O)O` (centres unmarked) [GEMSA], on TbMCP-1, the remaining activity at 5 µM is 9.1 ± 1.2%.
